# Assay outcomes as filed in PubChem BioAssay.
# The list is not random: actives were taken first. Their share in the collection is about 1.6%.
# SKN-1 block – suppressors of acrylamide-induced Pgst-4::GFP reporter in worms, primary screen, SKN-1 inhibitor project, whole organism, uHTS, GFP/RFP fluorescence ratio, strain VP596; AID 624304, 2012; hit rate 0.49% among 360,000; C. elegans VP596 Pgst-4::GFP/RFP ratio, 24 h; inhibition, % at 21.8 µM;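 active = interference check ratio from 0.5 to 1.5 plus GFP to RFP signal ratio inhibition reaching or exceeding a fixed threshold, cut at about 30% in these data, passing the limit was not always enough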
# MT1-MMP act inh – blockers of MT1-MMP proenzyme processing, primary screen, HT1080 RFP-PRO-GFP cells, GFP/RFP fluorescence; Matrix metalloproteinase-14 (Homo sapiens), P50281; GFP/RFP ratio change, % at 20 µM; AID 651647, 2012; GFP/RFP ratio fluorescence, overnight; percent of plate control window, DMSO zero; hit rate 0.061% among 360,000;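 active = GFP/RFP ratio change of at least 30% with cell ATP level not reduced by more than half and red fluorescence within 50% of control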
#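 Test system: HT1080 cells expressing an RFP-PRO-GFP fluorescent reporter construct / Compound dosing: single-point 20 µM compound, 1% DMSO / Schedule: cells overnight before dosing, compound overnight, 37 °C, 5% CO2 / Evaluation: GFP/RFP fluorescence ratio / Control set: DMSO and RFP-L50D-GFP cell wells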
# MsrA inh – bovine MsrA enzyme inhibitors, primary screen, biochemical, absorbance, HTS; purified bovine MsrA, absorbance read-out; inhibition, % at 15.5 µM; hit rate 0.75% among 360,000; in the data active = inhibition above about 4.5%;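 note: 0% = vehicle wells with enzyme and 100% = reference inhibitor wells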
# p-CIP stab down – p/CIP-EGFP fusion destabilizers, primary screen, fluorescence, F442A cells | Q05BA5 | 16 h | decrease of EGFP signal, % at 10 µM | hit rate 0.01% among 290,000;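 active = EGFP signal decrease of at least 30% at 10 µM or well 3 SD below plate mean, unless failing retest; inactive = the rest, including hits failing retest or dose response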
# MsrA act – bovine MsrA enzyme activators, primary screen, biochemical, absorbance, HTS; purified bovine MsrA, absorbance read-out; Methionine sulfoxide reductase A (Bos taurus); activation, % at 10.6 µM; hit rate 0.3% among 360,000; in the data active = activation above about 7.5%;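 note: 0% = vehicle and 100% = reference activator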
# MsrA act confirm – bovine MsrA activators, retest, confirmation, biochemical, absorbance, HTS. shares compounds with MsrA act. purified bovine MsrA, absorbance read-out. activation, % at 10.6 µM. hit rate 12% among 1,000; in the data active = activation above about 4%;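 note: enzyme coupled to thioredoxin and thioredoxin reductase with NADPH; 0% = vehicle wells and 100% = reference activator wells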
# The depositor's hits bear a star; / = no result given.
SMILES,SKN-1 block,MT1-MMP act inh,MsrA inh,p-CIP stab down,MsrA act,MsrA act confirm
CC1CCN(CCCNC(=O)c2coc3nc4ccccc4nc23)CC1,-5,-11,1,8,9.0*,-2
C[n+]1ccccc1/C=C/c1ccc(F)c(F)c1,-12,-3,4,-6,-2,/
O=[N+]([O-])c1ccc(Sc2ncccn2)c([N+](=O)[O-])c1,9,-6,1,0,-2,/
CCOC(=O)c1sc(=S)n(-c2ccccc2OC)c1N,14,5,3,-14,8.4*,-6
C[C@]12c3[nH]c4cc(-c5ccco5)ccc4c3CCN1C(=O)[C@@H](CC(=O)NCCC1=CCCCC1)C[C@@H]2C(=O)N1CCCCC1,11,-4,1,/,8.3*,-3
OCC1COC(c2ccccc2)=N1 (stereo not drawn),/,/,1,/,/,/
COC(=O)C1=C(C)N(Cc2ccc(C(F)(F)F)cc2)C(=NCc2ccccc2)NC1c1cccc(Cl)c1 (stereo not drawn),/,/,-2,/,/,/
OC12CCCCC1C(c1ccc3c(c1)OCO3)N(Cc1ccc(F)cc1)CC2 (stereo not drawn),4,-1,0,1,9.5*,0
COc1ccc(C(=O)C(=O)N2CCN(C(=O)c3ccccc3C(F)(F)F)CC2)cc1OC,/,/,1,/,/,/
CC(=O)N1CCc2cc(N=NC3=C(O)CCCC3=O)ccc21,16,10,2,-5,8.7*,-1
CC(C)C[C@H](NS(=O)(=O)c1ccc(F)cc1F)C(=O)N1CCC[C@H]1C(=O)NCc1ccccc1,/,/,0,/,/,/
COc1ccc(N(CC(=O)NCc2ccc(C)cc2)S(=O)(=O)c2c(C)nn(C)c2C)cc1,14,7,-1,1,9.7*,-2
COCCn1c(-c2ccccc2)nc(=S)c2c1CC(C)(C)OC2,9,-1,3,-6,-3,/
c1ccc(N2CCN(c3nc4ccccc4n4cnnc34)CC2)cc1,0,1,2,-18,-3,/
CCN=C1NC(c2ccc(C(F)(F)F)cc2)C(C(=O)OC)=C(C)N1Cc1cccc(C(F)(F)F)c1 (stereo not drawn),/,/,-1,/,/,/
CC1(C)CC(=O)C2=C(C1)N(CC1CCCO1)C(=O)NC2(C(F)(F)F)C(F)(F)F (stereo not drawn),4,6,0,1,11*,-1
COC(=O)[C@]12C[C@H](CC(=O)NCCCCc3ccccc3)C(=O)N(Cc3ccccc3)C1=C[C@H](C(C)C)O[C@@H]2C1CC1,/,/,0,/,/,/
O=C(CN1CCCCC1)Nc1cccc(Br)c1,-4,-1,0,-3,7.8*,-1
O=C(Nc1ccc2c(c1)OCCO2)c1cncc(Br)c1,5,-4,0,-13,9.2*,0
CCCCOc1ccc(OCCCN2CCOCC2)cc1,-3,3,1,-10,-2,/
C#CCNC(=O)C1=C[C@@H](c2ccc3c(c2)OCO3)C[C@@H](OCc2ccc(CO)cc2)O1,14,1,0,/,8.5*,1
CCN(CC)c1ccc(-c2sc(Nc3ccccc3)n[n+]2-c2ccc(F)cc2)cc1,0,-1,3,-27,17*,4.0*
COc1ccc(N2C[C@@]3(O)CC[C@@H](O)[C@@H](OC)[C@@H]3[C@@]2(C)[C@H](O)CC=C(C)C)cc1,/,/,0,/,/,/
COc1ccc(/C=N/Nc2nnc(C)n2N)cc1OC,-3,5,1,-3,9.0*,-1
O=S1(=O)N[C@@H](Cc2ccccc2)COc2cccc(N3CCCC3)c21,/,/,1,/,/,/
SMILES,SKN-1 block,MT1-MMP act inh,MsrA inh,p-CIP stab down,MsrA act,MsrA act confirm
Clc1ccccc1Cn1nc(-c2ccccc2)nc1-c1ccccc1,7,-3,-1,-15,1,/
CC(C)c1ncc(C(O)c2cccc3ccccc23)n1C (stereo not drawn),-10,4,-1,-2,13*,-3
CN1OC[C@@H]2CN(C(=S)Nc3cc(C(F)(F)F)cc(C(F)(F)F)c3)[C@H](c3ccccc3Br)C[C@@H]21,/,/,2,/,/,/
COC(=O)[C@@H](C)NC(=O)c1ccc2oc(CCc3ccccc3)nc2c1,17,1,0,-8,-3,/
CCN(CC)C(=O)[C@H]1C[C@@H]2[C@H](C[C@@H](c3ccccc3)[C@H]1C)N(c1ccc(F)cc1)C(=O)N2C/C=C(\C)CCC=C(C)C,/,/,0,/,/,/
COc1ccc(/C=N/Nc2nnc(C)n2N)cc1OC(C)=O,4,-2,1,1,12*,-2
Cc1[nH]c(=O)[nH]c(=O)c1CCSSCCc1c(C)[nH]c(=O)[nH]c1=O,/,/,0,/,/,/
Cc1ccc(OC(=O)N(C)C[C@H]2OCc3cn(nn3)CCCC(=O)N([C@@H](C)CO)C[C@@H]2C)cc1,/,/,1,/,/,/
Cc1ccccc1C(=O)N[C@H](C(=O)N1CCC[C@H]1C(=O)NCc1ccccc1)c1ccccc1,/,/,-2,/,/,/
CC1(Cc2ccc(OC(F)(F)F)cc2)C(=O)Nc2ccc(S(=O)(=O)NC3CCCCC3)cc21 (stereo not drawn),-10,-32,-1,/,20*,1
CCOC(=O)Cn1nc(C)c(NC(=O)COc2ccccc2)c1C,7,0,-1,-19,8.0*,2
CCOC(=O)C1=C(CSc2nc3c(cc2C#N)CN(C)CC3)OC(N)=C(C#N)C1c1ccc(Cl)cc1 (stereo not drawn),4,-23,0,-11,9.6*,-2
COCCCn1c(=O)c2ccccc2n2c(=S)[nH]nc12,6,1,-1,-9,9.8*,5.4*
O=C(Cc1c[nH]c2ccccc12)Nc1ccc(Nc2cccnc2)c(Br)c1,/,/,0,/,/,/
C#CCN1C=C(C(=O)OCC)C(C)N(Cc2ccccc2I)S1(=O)=O (stereo not drawn),-9,-6,1,/,12*,0
CCN(CC)c1ccc2nc3ccccc3[n+](CC)c2c1,83,80,/,-20,34*,19*
CCCn1cc(C(=O)Nc2ccc(Oc3cccnc3)cc2)c2ccccc21,/,/,1,/,/,/
CCOc1ccccc1NC(=S)N1CCN(c2cccc(OC)c2)CC1,2,-4,0,4,8.5*,-1
CN[C@H]1C[C@H]2c3[nH]c4c(-c5ccccc5)cccc4c3CCN2C[C@H]1[C@H](C)O,/,/,0,/,/,/
O=C(O)C1C2CC(C(Br)C2Br)C1C(=O)O (stereo not drawn),6,2,0,/,15*,-1
Clc1ccc(Cn2nc(-c3ccccc3)nc2-c2ccccc2)cc1,6,-3,0,2,8.7*,0
